Source: PubChem
C2C12 statin: suppressors of statin myotoxicity in C2C12 myotubes, primary screen, cell-based, single point, plate reader; hit rate 0.78% among 330,000; C2C12 myotubes + simvastatin, ATP luminescence, 48 h; scaled: DMSO 0, geranylgeraniol control 100; rescue of ATP level, % at 7.49 µM;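 active means mean ATP rescue above about 67%, or every replicate alone reaching that limit, limit read from the data, passing the limit was not always enough; inconclusive means no clear call, values can overlap the other calls; inactive means mean under the limit and some replicate under it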;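 further: myotubes were challenged with 10 µM simvastatin during compound exposure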
PGC1a acetyl inh: inhibitors of PGC1a acetylation signal, primary screen, cell-based, U2OS, AlphaScreen, inhibitor mode; hit rate 0.17% among 350,000; AID 651687, 2012; AlphaScreen anti-acetyl-lysine; with virally co-expressed GCN5 acetyltransferase; inhibition, % at 15.6 µM;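 active means every replicate shows inhibition of at least 40%; inconclusive means mean inhibition at least 40% but some replicate below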;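 further: 0% = neutral control wells and 100% = positive control wells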
DENV2 CPE: inhibitors of DENV2 cytopathic effect, primary screen, cell-based, plate reader, single concentration. DENV2-infected cells, cytopathic effect rescue. CPE inhibition, % at 9.99 µM. hit rate 1.7% among 350,000. AID 651640, 2012; in the data active means CPE inhibition above about 20%, passing the limit was not always enough; inconclusive means no clear call, values can overlap the other calls; tested in BHK-21 cells;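 further: 0% = median of neutral control wells and 100% = median of positive control wells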
S100A4 MyoIIA: inhibitors of S100A4-myosin IIA peptide binding, primary screen, biochemical, fluorescence polarization, TAMRA-MyoIIA peptide | inhibition, % at 10.7 µM | hit rate 0.14% among 360,000 | AID 652163, 2013;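 active means mean inhibition of at least 70% across replicates, with every replicate also reaching that level; inconclusive means mean inhibition reaches 70% but some replicates fall short; inactive means mean inhibition below 70%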
Target sequence (P26447 whole entry, looked up): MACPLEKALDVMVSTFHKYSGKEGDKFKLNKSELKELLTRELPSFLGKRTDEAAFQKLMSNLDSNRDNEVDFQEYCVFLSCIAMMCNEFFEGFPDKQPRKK
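Test system: S100A4 monomer protein; Medium: HEPES pH 7.2 with CaCl2, KCl, NaCl, DTT, Triton; Probe or stimulus: TAMRA-labelled myosin IIA heavy-chain peptide probe, 5 nM; Doses: one dose per compound; Times: polarization read 5 min after assay mix addition, stable 5–60 min; Benchmarks: neutral control DMSO, positive control TFP.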
SIRT5 block: SIRT5 desuccinylase inhibitors, primary screen, biochemical, fluorescence imaging, single point, set 5 | NAD-dependent protein deacylase sirtuin-5, mitochondrial (Homo sapiens), Q9NXA8 | Purified SirT5, succinyl-peptide AMC, trypsin-coupled fluorescence | inhibition, % at 15 µM | hit rate 1.1% among 330,000 | AID 652115, 2013; in the data active means inhibition above about 15%; inconclusive means no clear call, values can overlap the other calls
Target sequence (Q9NXA8 whole entry, looked up): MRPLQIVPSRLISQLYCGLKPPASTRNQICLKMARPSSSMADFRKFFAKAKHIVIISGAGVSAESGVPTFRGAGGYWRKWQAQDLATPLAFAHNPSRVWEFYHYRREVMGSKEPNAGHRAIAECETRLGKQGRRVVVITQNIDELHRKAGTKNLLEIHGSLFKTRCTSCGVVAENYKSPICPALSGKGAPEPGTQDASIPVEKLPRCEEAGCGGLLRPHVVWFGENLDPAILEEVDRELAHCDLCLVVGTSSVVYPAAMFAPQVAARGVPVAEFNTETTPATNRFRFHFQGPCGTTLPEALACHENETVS
* = called active by the depositor; u = inconclusive; x = no result shown; ! = not confirmed by another sample. Only some compounds are listed: those with a hit (about 2.9% of all), similar ones and a draw of the others.

SMILES | C2C12 statin | PGC1a acetyl inh | DENV2 CPE | S100A4 MyoIIA | SIRT5 block
C/C=C/c1ccc([C@H]2[C@@H](CO)N(C(=O)CC)[C@H]2CNC(=O)c2ccncc2)cc1 | -1 | 0 | 15 | x | x
C[C@H](CO)N1C[C@H](C)[C@H](CN(C)S(C)(=O)=O)Oc2c(NC(=O)C3CCOCC3)cccc2C1=O | 59 | 7 | -3 | 0 | -3
CO[C@H](CN(C)CC1CCOCC1)[C@@H](C)CN(C(=O)Nc1ccc(F)cc1)[C@H](C)CO | 3 | 8 | 0 | 6 | -4
O=C(C[C@H]1CC[C@H]2[C@@H](COC[C@@H](O)CN2C(=O)Nc2ccc(Cl)c(Cl)c2)O1)NCc1ccc(Cl)cc1 | -20 | 12 | 29* | 11 | -2
CCC(=O)N1CC2(C1)[C@@H](c1ccc(-c3ccc(F)cc3)cc1)[C@@H](CO)N2C(=O)CC | x | -5 | 4 | 6 | 9
O=C(C[C@@H]1C=C[C@H](NC(=O)Cc2ccccn2)[C@H](CO)O1)NCCCN1CCOCC1 | 21 | -19 | 33* | 27 | 7
COc1cccc(C(=O)Oc2cc(C)[nH]c(=O)c2[N+](=O)[O-])c1OC | 8 | 16 | 101* | 1 | 0
Cc1ccc(C(C(=O)NC2CCCC2)N(C(=O)Cc2cccs2)c2ccc3c(c2)OCCO3)cc1 (centres undefined) | 106* | -20 | -3 | -4 | -1
C[C@@H]1CN([C@H](C)CO)S(=O)(=O)c2ccc(C#Cc3ccccc3F)cc2O[C@H]1CN(C)C(=O)c1ccc2c(c1)OCO2 | -29 | -2 | -2 | -3 | 36*!
COC(=O)c1ccc(CSc2nnc(NC(=O)c3cc4c(s3)CCCC4)s2)cc1 | x | -8 | x | x | x
O=C(NCC[C@@H]1CC[C@H](NC(=O)c2ccccc2F)[C@H](CO)O1)c1ccc2c(c1)OCO2 | 6 | 15 | -3 | 11 | 4
C[C@@H]1CN([C@H](C)CO)S(=O)(=O)c2ccc(/C=C/c3ccccc3)cc2O[C@@H]1CN(C)C(=O)Nc1cc(F)ccc1F | 5 | -1 | -3 | -10 | 25*
O=C(N1CCCCCC1)N1CCN(S(=O)(=O)N2CCCCC2)CC1 | 101* | 1 | x | x | x
C[C@@H]1CCCCO[C@H](CN(C)C(=O)Nc2cccc3ccccc23)[C@H](C)CN([C@@H](C)CO)C(=O)c2cc(N(C)C)ccc2O1 | 71* | -2 | 3 | -4 | 1
C/C=C/c1ccc2c(c1)O[C@@H](CN(C)Cc1cccc(F)c1)[C@@H](C)CN([C@H](C)CO)S2(=O)=O | 9 | -19 | 12 | 0 | 13
COc1ccc(-c2ccc3c(c2)[C@@H]2[C@@H](CCN2C(=O)NC2CCCC2)[C@H](CO)N3C)cc1 | x | 10 | -12 | 82* | -6
C/C=C/c1ccc2c(c1)O[C@H](CN(C)S(=O)(=O)c1ccc(C)cc1)[C@H](C)CN([C@H](C)CO)S2(=O)=O | -11 | -1 | 20* | -6 | 0
COc1ccc(C#Cc2cnc3c(c2)C(=O)N([C@H](C)CO)C[C@H](C)[C@H](CN(C)CC2CCCC2)O3)cc1 | 1 | -17 | 40* | -5 | 2
C[C@H](CO)N1C[C@H](C)[C@H](CN(C)C(=O)Nc2ccc(-c3ccccc3)cc2)OCc2ccccc2-c2c(n(C)c3ccccc23)C1=O | x | 30 | 88* | 4 | 2
Cc1ccccc1NC(=O)c1c(C)nc(SCC(=O)OCc2ccccc2)c(C#N)c1-c1ccc(F)cc1 | x | x | 20* | 14 | x
N#C[C@H]1[C@@H](c2ccc(/C=C/c3ccccc3)cc2)[C@@H](CO)N1C(=O)C1CCCC1 | -42 | -10 | 5 | 7 | 2
O=C(N[C@@H]1C=C[C@H](CC(=O)N2CCN(c3ccccc3)CC2)O[C@H]1CO)c1ccccc1 | 1 | -9 | 8 | 1 | 2
O=C(C[C@H]1CC[C@@H]2[C@H](COC[C@H](O)CN2C(=O)C2CCCC2)O1)NCc1ccncc1 | -4 | 1 | 30* | -7 | -5
COc1ccc(NC(=O)N(C)C[C@H]2OCCCC[C@H](C)Oc3ccc(NC(=O)Cc4ccccc4)cc3C(=O)N([C@H](C)CO)C[C@@H]2C)cc1 | x | 8 | -4 | -3 | -3
Cc1ccc(S(=O)(=O)Nc2ccc3c(c2)C(=O)N([C@H](C)CO)C[C@@H](C)[C@H](CN(C)S(=O)(=O)c2ccc(F)cc2)OCCCC[C@H](C)O3)cc1 | x | -10 | -13 | -19 | 10
SMILES | C2C12 statin | PGC1a acetyl inh | DENV2 CPE | S100A4 MyoIIA | SIRT5 block
C=CCC[C@@H](Cc1ccc(F)cc1)C(=O)OC[C@@H]1CCCN1C(=O)[C@H](CC=C)CC(=O)N[C@H](CO)Cc1ccccc1 | 11 | -14 | 20* | 0 | x
CCc1cc[n+](-c2nc([O-])sc2C=O)cc1 | 108* | 7 | x | x | x
CCCNC(=O)[C@@H]1[C@@H](CO)[C@@H]2Cn3c(ccc(-c4ccc(F)cc4)c3=O)[C@@H]2N1CCC | 2 | x | 0 | 4 | 3
Cc1ccc(CN2CC(=O)N3[C@@H](CO)[C@H](c4ccc(-c5ccccc5F)cc4)[C@@H]3C2)cc1 | x | 4 | -13 | -11 | 15*
CCCC#Cc1ccc([C@@H]2[C@@H](CO)N3CCCCN(S(=O)(=O)c4ccccc4C)C[C@@H]23)cc1 | x | -6 | -3 | 5 | 1
COc1ccc(CN(C)C[C@@H]2Oc3c(NS(C)(=O)=O)cccc3C(=O)N([C@@H](C)CO)C[C@@H]2C)cc1 | -13 | -2 | 1 | 15 | 3
CC(C)C#Cc1ccc2c(c1)O[C@H](CN(C)C(=O)Cc1ccccn1)[C@H](C)CN([C@H](C)CO)S2(=O)=O | -48 | -2 | -5 | -2 | 5
CN1CCN(CCCNC(=O)C2CC(=O)N(C3CCCCC3)C2)CC1 (centres undefined) | 2 | -2 | x | x | x
O=C(NCCN=C1NS(=O)(=O)c2ccccc21)c1ccco1 | -14 | 0 | x | u | 20*
COc1ccc(C(=O)Cn2c(N3CCCCC3)nc3c2c(=O)n(C)c(=O)n3C)cc1OC | x | 13 | 14 | 2 | -1
COc1ccc(CN2C[C@@H](O)COC[C@@H]3O[C@H](CC(=O)N4CCc5ccccc5C4)CC[C@H]32)cc1 | 26 | -1 | -12 | 2 | 17*
